For 38 compounds, Intrinsic activity and IC50 results are on record in ChEMBL document CHEMBL1125010, “Relaxant activity of 4-amido-3,4-dihydro-2H-1-benzopyran-3-ols and 4-amido-2H-1-benzopyrans on guinea pig isolated trachealis” (J Med Chem, 1990).

Assay [1] is filed under the species Cavia porcellus. In words: Intrinsic activity measured on Guinea pig tracheal spiral strips. It is filed as functional, Trachea. The method, boiled down: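 Guinea pig isolated trachealis relaxation. Intrinsic activity is the compound's maximum relaxant response divided by the maximum produced by isoprenaline. Reported as an arithmetic mean.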
The species entered for assay [2] is Cavia porcellus. The experiment in a line: Inhibition of spontaneous tone in Guinea pig tracheal spiral strips. It is filed as functional, Trachea. The method, boiled down: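 Guinea pig isolated trachealis, spontaneous tone. Relaxation is compared with the response to isoprenaline. IC50 is the concentration giving 50% of the isoprenaline response, read from the dose-response curve. Reported as the geometric mean, generally of four or more determinations.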

Consider `CC1(C)C=C(N2CCCC2=O)c2cc(C#N)ccc2O1`, for which the Intrinsic activity in the assay filed under Cavia porcellus [1] was 0.91. Moreover, in the assay listed under Cavia porcellus [2] (Cavia porcellus, Trachea), it took 1.57 µM to reach half-maximal inhibition (IC50).

On to `CC1(C)C=C(n2ccccc2=O)c2cc(C#N)ccc2O1` [BIMAKALIM], for which, in the assay listed under Cavia porcellus [1], the Intrinsic activity is given as 0.93. Besides, in the assay listed under Cavia porcellus [2] (Cavia porcellus, Trachea), half-maximal inhibition (IC50) required 0.089 µM.

`CC1(C)Oc2cc(C(F)(F)F)ccc2[C@@H](N2CCCC2=O)[C@@H]1O` yielded an Intrinsic activity in the assay listed under Cavia porcellus [1] of 0.9. For the same compound, half-maximal inhibition in the assay filed under Cavia porcellus [2] (Cavia porcellus, Trachea) (IC50) required 0.73 µM.

The compound `CC1(C)C=C(n2ccccc2=O)c2c[n+]([O-])ccc2O1` gave an Intrinsic activity in the assay filed under Cavia porcellus [1] of 0.01. Besides, the IC50 (in general, the midpoint of a concentration-inhibition curve) in the assay listed under Cavia porcellus [2] (Cavia porcellus, Trachea) was > 20 µM.

In the assay listed under Cavia porcellus [1], `CC1(C)Oc2ccc(C(F)(F)F)cc2[C@@H](N2CCCC2=O)[C@@H]1O` returned an Intrinsic activity of 0.92. This compound returned an IC50 in the assay filed under Cavia porcellus [2] (Cavia porcellus, Trachea) of 0.41 µM.

Turning to `CC(N/C(=N\C#N)Nc1ccncc1)C(C)(C)C` (centres undefined) [PINACIDIL ANHYDROUS], in the assay filed under Cavia porcellus [1], the Intrinsic activity worked out at 0.86. This compound returned an IC50 in the assay listed under Cavia porcellus [2] (Cavia porcellus, Trachea) of 3.63 µM.

Take `COC(=O)C1=C(C)NC(C)=C(C(=O)OC)C1c1ccccc1[N+](=O)[O-]` [NIFEDIPINE]: the Intrinsic activity in the assay listed under Cavia porcellus [1] turned out to be 0.49. Moreover, the IC50 in the assay listed under Cavia porcellus [2] (Cavia porcellus, Trachea) was > 20 µM.

As to `CC1(C)Oc2ccc(C#N)cc2[C@@H](N2CCC2=O)[C@@H]1O`, the IC50 in the assay filed under Cavia porcellus [2] (Cavia porcellus, Trachea) was > 20 µM.

In turn, `CC1(C)Oc2ccc(C(F)(F)F)cc2[C@@H](N2CCCCC2=O)[C@@H]1O` displayed an Intrinsic activity in the assay filed under Cavia porcellus [1] of 0.96. 0.058 µM corresponded to half-maximal inhibition in the assay filed under Cavia porcellus [2] (Cavia porcellus, Trachea) (IC50).

For `CCc1ccc2c(c1)[C@@H](N1CCCC1=O)[C@H](O)C(C)(C)O2`, the Intrinsic activity in the assay filed under Cavia porcellus [1] is reported as 0.92. In the assay filed under Cavia porcellus [2] (Cavia porcellus, Trachea), this compound gave an IC50 of 2.68 µM.

On to `CC1(C)Oc2cc(C(F)(F)F)ccc2[C@@H](N2CCCCC2=O)[C@@H]1O` (stereo in doubt; (-)24), for which, in the assay filed under Cavia porcellus [1], the Intrinsic activity is 0.69. In addition, in the assay filed under Cavia porcellus [2], the IC50 stood at 12.6 µM.

In turn, `CC1(C)C=C(N2CCCCC2=O)c2c(cccc2C(F)(F)F)O1` registered an Intrinsic activity in the assay listed under Cavia porcellus [1] of 0.11. In addition, the IC50 in the assay listed under Cavia porcellus [2] (Cavia porcellus, Trachea) was > 20 µM.

In the assay listed under Cavia porcellus [1], `CCc1ccc2c(c1)OC(C)(C)[C@@H](O)[C@@H]2N1CCCCC1=O` displayed an Intrinsic activity of 0.83. 2.25 µM corresponded to half-maximal inhibition in the assay listed under Cavia porcellus [2] (Cavia porcellus, Trachea) (IC50).

`CC1(C)Oc2cc(C(F)(F)F)ccc2[C@@H](N2CCCCC2=O)[C@@H]1O` (stereo in doubt; (+)24) came in with an Intrinsic activity in the assay filed under Cavia porcellus [1] of 0.89. The compound further displayed an IC50 in the assay filed under Cavia porcellus [2] of 0.36 µM.

Compound `CC1(C)Oc2ccc(C#N)cc2C(N2CCCC2=O)C1O` (centres undefined) [CROMAKALIM] came in with an Intrinsic activity in the assay filed under Cavia porcellus [1] of 0.89. The same compound had an IC50 in the assay listed under Cavia porcellus [2] (Cavia porcellus, Trachea) of 1.1 µM.

In turn, `CC1(C)C=C(N2CCCCC2=O)c2cnccc2O1` showed an Intrinsic activity in the assay listed under Cavia porcellus [1] of 0.92. The IC50 in the assay listed under Cavia porcellus [2] (Cavia porcellus, Trachea) stood at 2.2 µM.

`Cc1ccc2c(c1)[C@@H](N1CCCC1=O)[C@H](O)C(C)(C)O2` gave an Intrinsic activity in the assay filed under Cavia porcellus [1] of 0.62. In addition, the IC50 in the assay filed under Cavia porcellus [2] (Cavia porcellus, Trachea) was 13.5 µM.

In the assay listed under Cavia porcellus [1], `CC1(C)Oc2ccc(C(F)(F)F)cc2[C@@H](n2ccccc2=O)[C@@H]1O` yielded an Intrinsic activity of 0.96. This compound showed an IC50 in the assay listed under Cavia porcellus [2] (Cavia porcellus, Trachea) of 0.54 µM.

`CC1(C)Oc2cc(C(F)(F)F)ccc2[C@@H](N2CCCCC2=O)[C@@H]1O` (racemic) displayed an IC50 in the assay listed under Cavia porcellus [2] of 0.66 µM.

Turning to `CC1(C)Oc2cc(C#N)ccc2[C@@H](N2CCCCC2=O)[C@@H]1O`, the Intrinsic activity in the assay filed under Cavia porcellus [1] is given as 0.56. The IC50 in the assay filed under Cavia porcellus [2] (Cavia porcellus, Trachea) is > 17 µM.

Compound `CC1(C)Oc2ccncc2[C@@H](N2CCCC2=O)[C@@H]1O` had an Intrinsic activity in the assay listed under Cavia porcellus [1] of 0.68. The compound further returned a half-inhibitory concentration (IC50) in the assay listed under Cavia porcellus [2] (Cavia porcellus, Trachea) of 8.6 µM.

In the assay filed under Cavia porcellus [1], `CC1(C)C=C(n2ccccc2=O)c2cnccc2O1` came in with an Intrinsic activity of 0.93. The IC50 in the assay listed under Cavia porcellus [2] (Cavia porcellus, Trachea) worked out at 2.1 µM.

Turning to `CC1(C)Oc2ccc(C#N)cc2[C@@H](N2CCCCC2=O)[C@@H]1O`, the Intrinsic activity in the assay filed under Cavia porcellus [1] is 0.82. In the assay filed under Cavia porcellus [2] (Cavia porcellus, Trachea), this compound gave an IC50 of 0.27 µM.

In the assay filed under Cavia porcellus [1], `CC1(C)C=C(N2CCCC2=O)c2cnccc2O1` returned an Intrinsic activity of 0.67. The IC50 in the assay listed under Cavia porcellus [2] (Cavia porcellus, Trachea) came out at 6.7 µM.

Regarding `CC1(C)C=C(N2CCCCC2=O)c2ccc(C#N)cc2O1`, in the assay listed under Cavia porcellus [1], the Intrinsic activity was determined as 0.86. This compound registered an IC50 in the assay filed under Cavia porcellus [2] (Cavia porcellus, Trachea) of 3.96 µM.

In turn, `Cc1ccc2c(c1)[C@@H](N1CCCCC1=O)[C@H](O)C(C)(C)O2` came in with an Intrinsic activity in the assay listed under Cavia porcellus [1] of 0.92. In the assay filed under Cavia porcellus [2] (Cavia porcellus, Trachea), the IC50 came to 1.2 µM.

With `CC(C)(C)NCC(O)c1ccc(O)c(CO)c1` (centres undefined) [ALBUTEROL], in the assay filed under Cavia porcellus [1], the Intrinsic activity worked out at 0.98. In the assay listed under Cavia porcellus [2] (Cavia porcellus, Trachea), this compound yielded an IC50 of 0.018 µM.

Compound `CC1(C)C=C(N2CCCCC2=O)c2cc(C#N)ccc2O1` showed an Intrinsic activity in the assay filed under Cavia porcellus [1] of 0.9. The IC50 in the assay filed under Cavia porcellus [2] (Cavia porcellus, Trachea) was 1.1 µM.

On to `CC1(C)Oc2cccc(C(F)(F)F)c2[C@@H](N2CCCCC2=O)[C@@H]1O`, for which the Intrinsic activity in the assay filed under Cavia porcellus [1] was determined as 0.13. For the same compound, the IC50 in the assay filed under Cavia porcellus [2] (Cavia porcellus, Trachea) is > 20 µM.

In the assay listed under Cavia porcellus [1], `CC1(C)C=C(N2CCCC2=O)c2ccc(C(F)(F)F)cc2O1` came in with an Intrinsic activity of 0.97. For the same compound, in the assay listed under Cavia porcellus [2] (Cavia porcellus, Trachea), the IC50 was 5.1 µM.

Turning to `CC1(C)C=C(N2CCC2=O)c2cc(C#N)ccc2O1`, the Intrinsic activity in the assay listed under Cavia porcellus [1] was 0.91. For the same compound, half-maximal inhibition in the assay listed under Cavia porcellus [2] (Cavia porcellus, Trachea) (IC50) required 7.5 µM.

For the compound `Cn1c(=O)c2[nH]cnc2n(C)c1=O.Cn1c(=O)c2[nH]cnc2n(C)c1=O.NCCN` [AMINOPHYLLINE], the Intrinsic activity in the assay listed under Cavia porcellus [1] was determined as 0.54. The compound also gave an IC50 in the assay listed under Cavia porcellus [2] (Cavia porcellus, Trachea) of 20.1 µM.

Turning to `CC1(C)C=C(N2CCCCC2=O)c2ccc(C(F)(F)F)cc2O1`, the Intrinsic activity in the assay filed under Cavia porcellus [1] came out at 0.97. In the assay listed under Cavia porcellus [2] (Cavia porcellus, Trachea), it took 2.97 µM to reach half-maximal inhibition (IC50).

In the case of `CC1(C)C=C(n2ccccc2=O)c2cc(C(F)(F)F)ccc2O1`, in the assay listed under Cavia porcellus [1], the Intrinsic activity worked out at 0.97. Moreover, in the assay listed under Cavia porcellus [2] (Cavia porcellus, Trachea), the IC50 is 0.056 µM.

In the assay filed under Cavia porcellus [1], `CC1(C)C=C(N2CCCCC2=O)c2cc(C(F)(F)F)ccc2O1` gave an Intrinsic activity of 0.89. In the assay filed under Cavia porcellus [2] (Cavia porcellus, Trachea), this compound displayed an IC50 of 0.65 µM.

As to `CC1(C)Oc2ccncc2[C@@H](n2ccccc2=O)[C@@H]1O`, in the assay filed under Cavia porcellus [1], the Intrinsic activity was 0.81. The midpoint of inhibition in the assay filed under Cavia porcellus [2] (Cavia porcellus, Trachea), the IC50, lay at 5.1 µM.

The compound `CC1(C)Oc2ccncc2[C@@H](N2CCCCC2=O)[C@@H]1O` returned an Intrinsic activity in the assay listed under Cavia porcellus [1] of 0.84. In the assay filed under Cavia porcellus [2] (Cavia porcellus, Trachea), this compound displayed an IC50 of 0.66 µM.

Compound `CC1(C)Oc2ccc(C#N)cc2[C@@H](n2ccccc2=O)[C@@H]1O` [EMAKALIM] had an Intrinsic activity in the assay filed under Cavia porcellus [1] of 0.96. In the assay listed under Cavia porcellus [2] (Cavia porcellus, Trachea), this compound returned an IC50 of 0.76 µM.
